# Measurements pooled from the literature.
# Compare with care: the assays were run in different laboratories.
# Target: cGMP-dependent protein kinase 1 (PRKG1, Homo sapiens, UniProt Q13976)
# Residues used in one study (Q13976 1-671): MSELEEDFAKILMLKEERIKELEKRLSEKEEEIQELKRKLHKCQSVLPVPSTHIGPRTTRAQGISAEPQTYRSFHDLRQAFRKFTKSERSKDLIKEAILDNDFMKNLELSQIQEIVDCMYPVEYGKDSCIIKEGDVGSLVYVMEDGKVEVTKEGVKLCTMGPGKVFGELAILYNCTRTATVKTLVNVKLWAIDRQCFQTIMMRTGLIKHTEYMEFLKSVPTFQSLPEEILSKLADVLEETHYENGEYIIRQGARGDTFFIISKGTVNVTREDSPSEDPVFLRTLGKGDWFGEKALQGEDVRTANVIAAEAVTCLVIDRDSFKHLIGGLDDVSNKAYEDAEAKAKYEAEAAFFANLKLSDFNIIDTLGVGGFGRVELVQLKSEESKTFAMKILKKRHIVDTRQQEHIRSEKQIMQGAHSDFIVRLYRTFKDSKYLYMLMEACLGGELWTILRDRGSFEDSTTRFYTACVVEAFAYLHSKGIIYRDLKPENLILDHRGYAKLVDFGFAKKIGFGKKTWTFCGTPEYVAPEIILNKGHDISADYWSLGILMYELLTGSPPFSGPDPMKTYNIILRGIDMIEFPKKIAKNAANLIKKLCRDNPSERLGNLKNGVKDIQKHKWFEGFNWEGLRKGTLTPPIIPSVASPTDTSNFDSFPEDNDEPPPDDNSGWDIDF
Compound,read-out,action,method,tested at,endpoint,value
Cc1cnc(NC2CCOCC2)nc1-n1cnc(C(=O)NC(CN)c2cc(F)cc(Cl)c2)c1 (stereo not shown),enzyme activity,inhibitor,radiometric,1 µM,remaining activity,100%
Cn1cnc(Br)c1C1=CN(c2ncnc3[nH]cnc23)CCS1,enzyme activity,inhibitor,radiometric,50 nM,inhibition,72.1%
CC(C)(C)c1nc2c(s1)c1nc(N)ncc1c1ccc(NS(=O)(=O)c3c(F)cccc3F)c(F)c12,enzyme activity,inhibitor,radiometric,1 µM,remaining activity,99%
CCCS(=O)(=O)Nc1ccc(F)c(C(=O)c2c[nH]c3ncc(-c4ccc(Cl)cc4)cc23)c1F,enzyme activity,inhibitor,,1 µM,inhibition,< 10%
CC/C(=N\NC(=O)NCc1cccc(O)c1)c1ccc(O)c(C)c1O,enzyme activity,inhibitor,,0.1 µM,inhibition,55.7%
COc1cc2ncnc(Nc3ccc(Oc4ccccc4)cc3C)c2cc1OC,enzyme activity,inhibitor,,1 µM,inhibition,1%
CS(=O)(=O)N1CCCC(NC(=O)[C@H](CCC2CCCCC2)NC(=O)c2ccc(CNC(=O)c3cnc4ccccn34)cc2)C1 (stereo partly shown),cell-free assay,,competition with immobilised ligand,0.1 µM,remaining binding,100%
CNC(=O)c1cc(Oc2ccc(NC(=O)Nc3ccc(Cl)c(C(F)(F)F)c3)cc2)ccn1,enzyme activity,inhibitor,,10 µM,inhibition,-2%
CNC(=O)Nc1ccc2c(c1)CC[C@@]21OC(=O)N(CC(=O)N(Cc2ccc(F)cc2)[C@@H](C)C(F)(F)F)C1=O,cell-free assay,,competition with immobilised ligand,1 µM,remaining binding,100%
CN1CC(Oc2cnc(C#N)cc2-c2ccn3nc(NC(=O)C4CC4)cc3c2)C1,enzyme activity,inhibitor,,1 µM,inhibition,2%
Cn1nc(C(=O)NCc2ccc(C(=O)O)cc2)cc1-c1ccc2[nH]ccc2c1,cell-free assay,,competition with immobilised ligand,0.1 µM,remaining binding,100%
Cc1ccc(C(=O)Nc2ccc(CN3CCN(C)CC3)c(C(F)(F)F)c2)cc1C#Cc1cnc2cccnn12,enzyme activity,inhibitor,,23.5 nM,remaining activity,72%
NS(=O)(=O)c1cc(NC(=O)Cc2ccccc2)ccc1Oc1cccc(Cl)c1,cell-free assay,,competition with immobilised ligand,1 µM,remaining binding,100%
CCOc1cc(-c2nncn2C)ccc1Nc1ncc2cc(C)nc(NCC(C)(C)C)c2n1,enzyme activity,inhibitor,FRET,1 µM,inhibition,< 15%
CCCOc1ccc(OC)c(F)c1C(=O)c1ccc(C(=O)N[C@@H]2CNC[C@H]2NC(=O)c2ccc3[nH]ncc3c2)cc1,enzyme activity,inhibitor,,0.75 µM,remaining activity,0%
Cc1cc(-n2nc(Cc3cc(F)cc(C(F)(F)F)c3)nc2C)ccc1C(N)=O,cell-free assay,,competition with immobilised ligand,1 µM,remaining binding,100%
